# In PubChem BioAssay:
# Active and inactive are the calls of the source.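 How the source made its calls, unless noted: active means visual image review flags a hit and inhibition of aggregation exceeds 20%; inconclusive means visual hit but inhibition at or below 20%; inactive means no hit on visual image review.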
# Tests used:
# [1] = inhibitors of TNFa-induced NFkB p65 translocation, primary screen, imaging, HUVEC, MLSMR starter and 10KST1 sets (AID 438;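 active means inhibition above 20% together with a positive visual image hit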;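 further: compound added about 3h40 before a 20 min TNFalpha stimulation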;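 on inhibition: signal is the nuclear over cytoplasmic p65 intensity ratio per well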); settings: HUVEC TNFa-induced p65 nuclear translocation; cell count: measured here: nuclei count (cytotoxicity indicator), at 2.08 µM; inhibition: at 2 µM, stronger effect = higher value, 0% TNFa-plus-vehicle, 100% no-TNFa wells
# [2] = inhibitors of mutant huntingtin aggregation, primary screen, imaging, exon1htt(103Q)mCFP cells, high-content imaging (AID 483); settings: exon1htt(103Q)mCFP cell line, aggregate imaging, at 2 µM; inhibition of aggregation: stronger effect = higher value; nuclei count: measured here: cell count, toxicity;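 further: compound exposure lasted 3 days before fixation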;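 on nuclei count: percent of the per-plate median nuclei count of sample wells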
# [3] = inhibitors of E-selectin induction by TNFa, primary screen, imaging, HUVEC, immunofluorescence, MLSMR starter and 10KST1 sets (AID 487;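 active means visually confirmed hit in the image check and inhibition above 20%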;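 on inhibition: signal is fraction of cell area covered by stained E-selectin grains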;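 on nuclei count: 100% = median nuclei count of all wells on the same plate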); settings: HUVEC TNFalpha-induced E-selectin immunofluorescence imaging, at 2 µM; inhibition: stronger effect = higher value; nuclei count: measured here: cell number, toxicity
# [4] = biological target: Voltage-gated potassium channel subunit beta-2 (Rattus norvegicus) (UniProt P62483); test: KvBeta enzyme negative modulators, primary screen, biochemical, NADPH fluorescence (AID 622;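 active means fluorescence slope higher than the sample average by over 3 SD, cut at about -0.22 in these data, passing the limit was not always enough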;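 further: slope of raw intensity against log time taken from 70 to 1610 s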); settings: recombinant KvBeta, 4-cyanobenzaldehyde reduction, at 10 µM, stronger effect = higher value
# Voltage-gated potassium channel subunit beta-2 (Rattus norvegicus), sequence (P62483 whole entry, looked up): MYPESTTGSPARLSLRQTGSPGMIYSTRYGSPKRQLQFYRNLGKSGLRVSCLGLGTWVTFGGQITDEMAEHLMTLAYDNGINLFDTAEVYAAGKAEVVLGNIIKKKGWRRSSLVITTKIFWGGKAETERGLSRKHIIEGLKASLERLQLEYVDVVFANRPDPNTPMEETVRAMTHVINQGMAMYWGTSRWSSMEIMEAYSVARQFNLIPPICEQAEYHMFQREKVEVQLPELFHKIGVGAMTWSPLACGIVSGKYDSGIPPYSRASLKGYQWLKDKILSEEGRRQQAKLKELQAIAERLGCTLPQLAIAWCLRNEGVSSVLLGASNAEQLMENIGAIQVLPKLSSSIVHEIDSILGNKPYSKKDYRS
# [5] = biological target: Voltage-gated potassium channel subunit beta-2 (Rattus norvegicus) (UniProt P62483); test: KvBeta positive modulators, primary screen, biochemical, NADPH fluorescence (AID 623;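 active means NADPH fluorescence slope more negative than the mean of all samples by about 3 SD, 99.7% confidence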;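 further: fluorescence intensity change per second fitted from 20 to 320 s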); settings: Recombinant KvBeta, NADPH fluorescence decrease slope, 10 min; at 10 µM; stronger effect = lower value
# [6] = biological target: Muscarinic acetylcholine receptor M4 (Homo sapiens) (UniProt P08173); test: compounds altering M4/GIRK thallium flux, either direction, primary screen, M4 allosteric agonist project, cell-based, HEK293 M4/GIRK, BTC-AM (AID 625;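 active means fluorescence slope after compound addition differing from the mean of all tested samples at 99.7% confidence, mostly higher but some lower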;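 further: thallium influx through GIRK channels coupled to M4 in HEK293 cells with BTC-AM dye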); settings: at 10 µM, actives lie on both sides
# Muscarinic acetylcholine receptor M4 (Homo sapiens), sequence (P08173 whole entry, looked up): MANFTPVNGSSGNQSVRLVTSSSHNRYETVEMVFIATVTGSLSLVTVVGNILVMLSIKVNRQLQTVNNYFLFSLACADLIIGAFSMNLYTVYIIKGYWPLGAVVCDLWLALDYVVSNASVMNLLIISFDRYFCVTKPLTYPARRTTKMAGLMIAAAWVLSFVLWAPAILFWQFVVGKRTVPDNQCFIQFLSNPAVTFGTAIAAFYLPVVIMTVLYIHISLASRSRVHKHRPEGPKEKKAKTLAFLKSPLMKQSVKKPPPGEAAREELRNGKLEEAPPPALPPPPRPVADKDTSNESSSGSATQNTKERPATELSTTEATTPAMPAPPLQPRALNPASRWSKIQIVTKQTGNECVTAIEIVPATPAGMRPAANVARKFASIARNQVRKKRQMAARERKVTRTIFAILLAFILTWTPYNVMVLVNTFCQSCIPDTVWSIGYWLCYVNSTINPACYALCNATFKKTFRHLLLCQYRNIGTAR
# Procedure, shortened: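 assay system = HEK293 cells with M4 receptor and GIRK channels | medium = pH 7.3 thallium assay buffer | doses = 10 µM final, single point | timing = cells overnight at 37 °C, BTC-AM loading 1 h, reads 2 min total | signal = BTC-AM fluorescence, 1 Hz kinetic reads | read-out = post-addition slope, 15–24 s, of baseline-normalized fluorescence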
# [7] = inhibitors of Sendai virus-induced IRF3 signaling, primary screen, TLR/RLR signaling modifier project, cell-based, Sendai virus stimulus, luciferase, 10K MLSCN set (AID 602276;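 active means inhibition at or above 50% at 10 µM; inactive means inhibition below 50%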;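 further: firefly luciferase from ISG56 promoter only with Renilla not read in this screen; 0% = Sendai virus plus DMSO and 100% = medium plus DMSO without virus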); settings: HEK293 RL24 IRF3 luciferase reporter, at 10 µM, stronger effect = higher value
# [8] = inhibitors of poly I:C-induced TLR3 signaling, primary screen, cell-based, poly I:C stimulus, luciferase, 10K MLSCN set (AID 602277;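 active means inhibition of the reporter signal at or above 50%; inactive means inhibition below 50%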); settings: HEK293-TLR3 RL24 IRF3 luciferase reporter, at 10 µM, stronger effect = higher value
Compound,cell count [1],inhibition [1],inhibition of aggregation [2],nuclei count [2],inhibition [3],nuclei count [3],fluorescence slope [4],NADPH fluorescence slope [5],fluorescence slope [6],inhibition [7],inhibition [8]
Cc1nc(C)c(C(=O)C2=C(O)C(=O)N(CCN3CCOCC3)C2c2cccnc2)s1 (stereo not drawn),256,-0.4% (inactive),22.5% (inactive),92.8%,-7.1% (inactive),96.9%,-0.557 (inactive),-0.000101 (inactive),0.0026 (inactive),17.2% (inactive),22.7% (inactive)
COc1cc(C2Nc3cccc4cccc(c34)N2)cc(OC)c1O,372,-0.6% (inactive),29.3% (inactive),91.5%,-27.6% (inactive),108%,-0.464 (inactive),1.6e-05 (inactive),0.00443 (inactive),3.04% (inactive),5% (inactive)
CC(C)C1N=C2c3ccccc3N=C(SCC(=O)NCCc3ccc(S(N)(=O)=O)cc3)N2C1=O (stereo not drawn),566,-3.4% (inactive),7.3% (inactive),60.1%,-121% (inactive),110%,-0.598 (inactive),-3.3e-05 (inactive),0.00596 (inactive),22% (inactive),22% (inactive)
CC(C)(C)OC(=O)N1CCC(C(=O)N[C@H](Cc2ccccc2)C(=O)O)CC1,523,-7.8% (inactive),19.6% (inactive),85.5%,-11.8% (inactive),89.3%,-0.323 (inactive),-5.3e-05 (inactive),0.00514 (inactive),15.3% (inactive),18.1% (inactive)
Nc1nc(-c2ccc(Cl)cc2)cc(C(F)(F)F)n1,439,2.1% (inactive),4.9% (inactive),103%,-16.4% (inactive),109%,-0.582 (inactive),-1.9e-07 (inactive),0.00927 (inactive),1.69% (inactive),-12.7% (inactive)
Cn1cccc1C(=O)NC(=O)CSc1nnc(C2CC2)n1-c1ccccc1,670,-2% (inactive),-30.7% (inactive),93.6%,27.3% (inactive),62.6%,-0.589 (inactive),4.6e-06 (inactive),0.00691 (inactive),26.6% (inactive),9.42% (inactive)
O=C1CC(c2ccco2)CC(O)=C1C=NCCN1CCNCC1 (stereo not drawn),315,-8.1% (inactive),-0.5% (inactive),114%,-35% (inactive),122%,-0.595 (inactive),9e-06 (inactive),0.00594 (inactive),22.6% (inactive),31.6% (inactive)
Cc1cc(NS(=O)(=O)c2ccc(NC(=O)C(C)N3C(=O)c4ccccc4C3=O)cc2)nc(C)n1 (stereo not drawn),257,-2.1% (inactive),4.6% (inactive),98.5%,-11.1% (inactive),90.8%,-0.557 (inactive),-5.8e-05 (inactive),0.00257 (inactive),14.9% (inactive),18.8% (inactive)
CN(C)/C=c1\sc2c(C#N)cc(C(=O)c3ccc(Br)cc3)n2c1=O,398,8.6% (inactive),5.6% (inactive),102%,0.2% (inactive),102%,-0.439 (inactive),-5.9e-05 (inactive),-0.00984 (active),-3.73% (inactive),19.1% (inactive)
O=C(COc1nnnc2ccccc12)N1CCCc2ccccc21,327,0.2% (inactive),-10.1% (inactive),106%,-50.4% (inactive),130%,-0.43 (inactive),-7.5e-05 (inactive),0.00597 (inactive),8.08% (inactive),16.5% (inactive)
CN(c1cccc(NC(=O)COc2ccccc2)c1)S(C)(=O)=O,226,7.2% (inactive),21.6% (inactive),91.6%,-143% (inactive),111%,-0.49 (inactive),6.4e-05 (inactive),0.00411 (inactive),-58.9% (inactive),-120% (inactive)
COc1cccc2cc(C(=O)N3CCN(C45CC6CC(CC(C6)C4)C5)CC3)c(=O)oc12,213,9.1% (inactive),17.3% (inactive),71.5%,43.8% (inactive),85.2%,-0.443 (inactive),2.5e-05 (inactive),0.00456 (inactive),5.81% (inactive),21.6% (inactive)
COc1ccc(CC(=O)NCc2ccccc2)cc1S(=O)(=O)N1CCOCC1,404,-3.1% (inactive),-17.5% (inactive),104%,-26.1% (inactive),110%,-0.583 (inactive),-1.6e-05 (inactive),0.00498 (inactive),18.6% (inactive),21.9% (inactive)
C=CCN(CC=C)C(=O)CN1C(=O)c2ccccc2C1=O,356,0.2% (inactive),27.5% (inactive),83.2%,-103% (inactive),117%,-0.572 (inactive),-1.3e-05 (inactive),0.0065 (inactive),19.9% (inactive),22.1% (inactive)
CCOc1ccc(C2/C(=C(/O)c3ccccc3)C(=O)C(=O)N2CCCN(C)C)cc1OC (stereo not drawn),411,-1.1% (inactive),-13.7% (inactive),102%,-29.6% (inactive),92.2%,-0.446 (inactive),-4.1e-05 (inactive),0.00491 (inactive),19.2% (inactive),15.1% (inactive)
O=C(CCN1CCN(c2ccc(F)cc2)CC1)Nc1ccccc1F,315,-2.1% (inactive),34.9% (active),84.8%,19.6% (inactive),87.8%,-0.446 (inactive),0.000136 (inactive),0.00622 (inactive),16.9% (inactive),24.9% (inactive)
CCOC(=O)c1[nH]c(C)c(C(=O)Nc2ccccc2F)c1C,637,-9.7% (inactive),-35.4% (inactive),48.5%,11.3% (inactive),94.5%,-0.435 (inactive),2.7e-05 (inactive),0.00822 (inactive),27.9% (inactive),-0.299% (inactive)
Cc1cccc(N2CCN(S(=O)(=O)c3ccc4c(c3)CCC(=O)N4)CC2C)c1 (stereo not drawn),322,4.7% (inactive),8.5% (inactive),123%,-29.6% (inactive),126%,-0.453 (inactive),-0.00034 (inactive),0.00513 (inactive),10.8% (inactive),19.1% (inactive)
CCCCOc1ccc(NC(=O)Cn2c(=O)ccc3c(C)cc(C)nc32)cc1,400,5.6% (inactive),11.8% (inactive),88.5%,-342% (inactive),149%,-0.565 (inactive),8.6e-06 (inactive),0.0062 (inactive),15.2% (inactive),20.7% (inactive)
Cc1nc2ccccc2cc1C(=O)NCc1ccco1,387,3.2% (inactive),-3.6% (inactive),75.3%,-278% (inactive),126%,-0.53 (inactive),-3.7e-05 (inactive),0.00494 (inactive),1.46% (inactive),0.0614% (inactive)
COc1ccc(-c2ccc(-c3nnc(-c4ccncc4)o3)cc2)cc1,379,-7.7% (inactive),5.3% (inactive),103%,-76.9% (inactive),99.2%,-0.501 (inactive),-3.5e-05 (inactive),0.00505 (inactive),-14.4% (inactive),-28.2% (inactive)
CN(CC(=O)N1CCN(c2ccc(F)cc2)CC1)S(=O)(=O)c1ccc(F)cc1,389,-5.2% (inactive),-9.8% (inactive),103%,-100% (inactive),121%,-0.595 (inactive),-6.1e-05 (inactive),0.00279 (inactive),11.3% (inactive),-4.19% (inactive)
Cc1cc(NS(=O)(=O)c2ccccc2)n(-c2ccccc2)n1,395,10.8% (inactive),-18.2% (inactive),94.7%,-59.1% (inactive),106%,-0.544 (inactive),-4.8e-05 (inactive),0.00508 (inactive),-0.656% (inactive),28% (inactive)
O=C(O)c1cc(/C=N\O)ccc1OCc1ccccc1,697,-6.9% (inactive),2.9% (inactive),112%,-30.9% (inactive),104%,-0.545 (inactive),-1.3e-05 (inactive),0.007 (inactive),-0.244% (inactive),11.6% (inactive)
CN(C)C(=O)CN(c1ccc(F)c(Cl)c1)S(C)(=O)=O,352,-2.1% (inactive),-0.4% (inactive),104%,5.1% (inactive),109%,-0.56 (inactive),-8.3e-05 (inactive),0.00357 (inactive),1.05% (inactive),9.43% (inactive)
COc1ccccc1-n1nnnc1SCc1ccccc1,211,-1.5% (inactive),6.5% (inactive),108%,-25.5% (inactive),92.6%,-0.51 (inactive),-2.7e-05 (inactive),0.00333 (inactive),13% (inactive),16.5% (inactive)
c1csc(-c2nc3nc4ccccc4nc3n2Cc2ccc3c(c2)OCO3)c1,837,1.7% (inactive),-18.6% (inactive),114%,-9.5% (inactive),108%,-0.405 (inactive),-4.1e-05 (inactive),0.00582 (inactive),-28.9% (inactive),-79.4% (inactive)
O=C(O)c1cnn2c1NC(c1ccc(F)cc1)CC2C(F)(F)F (stereo not drawn),613,10.2% (inactive),-6.3% (inactive),99.2%,-85.7% (inactive),116%,-0.472 (inactive),-4.5e-05 (inactive),0.00543 (inactive),10.7% (inactive),1.93% (inactive)
